# Laboratory results taken from ChEMBL document CHEMBL2424553, “Synthesis, molecular docking and kinetic properties of β-hydroxy-β-phenylpropionyl-hydroxamic acids as Helicobacter pylori urease inhibitors” (Eur J Med Chem, 2013).
# Tests used:
# [1] = target: T1, Urease subunit alpha/Urease subunit beta (Helicobacter pylori (strain ATCC 700392 / 26695) (Campylobacterpylori)) (UniProt P69996+P14916); experiment: Ratio of IC50 for urease in Helicobacter pylori ATCC 43504 intact cell to IC50 for urease extracted from Helicobacter pylori ATCC 43504
# [2] = target: T2, Urease subunit alpha/Urease subunit beta (Helicobacter pylori (strain ATCC 700392 / 26695) (Campylobacterpylori), UniProt P69996); experiment: Inhibition of urease in Helicobacter pylori ATCC 43504 intact cell assessed as ammonia production preincubated for 1.5 hrs by indophenol-based method
# How it was run: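 H. pylori grown 24 h at 37 °C in Brucella broth with 10% heat-inactivated horse serum, microaerobic (5% O₂, 10% CO₂, 85% N₂); cells pelleted (5000 g, 4 °C), PBS-washed (pH 7.4), suspended at 4.0 × 10⁷ CFU/mL. Suspension with test compound preincubated 1.5 h at room temperature; ammonia measured by Weatherburn indophenol method.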
# [3] = target: T2, Urease subunit alpha/Urease subunit beta; experiment: Inhibition of urease extracted from Helicobacter pylori ATCC 43504 assessed as ammonia production preincubated for 1.5 hrs by indophenol-based method
# How it was run: (§1)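 H. pylori ATCC 43504 grown 24 h at 37 °C in Brucella broth with 10% heat-inactivated horse serum under microaerobic gas (5% O2, 10% CO2, 85% N2). Cells pelleted (5000 g, 4 °C) and washed twice in PBS pH 7.4 to prepare urease. Enzyme pre-incubated with test compound 1.5 h at room temperature. Ammonia measured by the indophenol method. Run in triplicate.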
# [4] = target: T2, Urease subunit alpha/Urease subunit beta; experiment: Mixed-type competitive inhibition of Helicobacter pylori ATCC 43504 urease using urea as substrate by Lineweaver-burk plot analysis
# [5] = target: T2, Urease subunit alpha/Urease subunit beta; experiment: Inhibition of Helicobacter pylori urease; how it was run: as §1
# [6] = target: T1, Urease subunit alpha/Urease subunit beta (Helicobacter pylori (strain ATCC 700392 / 26695) (Campylobacterpylori)); experiment: Potency index, ratio of AHA IC50 to compound IC50 for Helicobacter pylori ATCC 43504 urease
# T1 sequence (P14916 whole entry, looked up): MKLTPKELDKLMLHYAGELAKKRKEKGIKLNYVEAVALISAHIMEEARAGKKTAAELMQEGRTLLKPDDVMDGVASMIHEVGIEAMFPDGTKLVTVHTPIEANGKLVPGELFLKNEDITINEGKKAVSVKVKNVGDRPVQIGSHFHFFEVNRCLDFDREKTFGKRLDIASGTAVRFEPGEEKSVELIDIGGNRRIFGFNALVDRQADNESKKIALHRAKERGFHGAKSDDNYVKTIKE
# T1 sequence (P69996 whole entry, looked up): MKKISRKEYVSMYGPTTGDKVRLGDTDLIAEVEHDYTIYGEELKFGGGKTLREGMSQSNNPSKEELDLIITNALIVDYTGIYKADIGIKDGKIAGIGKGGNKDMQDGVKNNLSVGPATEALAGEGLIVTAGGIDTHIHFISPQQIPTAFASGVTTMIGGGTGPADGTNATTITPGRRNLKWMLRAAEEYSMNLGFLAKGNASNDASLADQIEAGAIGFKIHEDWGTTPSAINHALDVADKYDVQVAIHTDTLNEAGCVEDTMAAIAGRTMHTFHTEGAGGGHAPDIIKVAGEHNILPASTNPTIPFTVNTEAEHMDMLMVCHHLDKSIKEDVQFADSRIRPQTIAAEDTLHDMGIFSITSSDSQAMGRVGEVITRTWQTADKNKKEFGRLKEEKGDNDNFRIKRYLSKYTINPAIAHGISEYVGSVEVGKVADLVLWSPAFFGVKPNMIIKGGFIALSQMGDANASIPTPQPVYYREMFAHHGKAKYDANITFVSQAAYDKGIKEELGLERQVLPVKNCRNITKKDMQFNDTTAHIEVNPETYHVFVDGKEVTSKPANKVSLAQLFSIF
# T2 sequence (P69996 whole entry): as the sequence (P69996 whole entry, looked up) above
# T2 sequence (P14916 whole entry, further chain): as the sequence (P14916 whole entry, looked up) above
smiles,measurement,setting,value
O=C(CC(O)c1cc(Cl)ccc1O)NO (racemic),Ratio IC50,[1],8.8
same,IC50,[2],11.3 µM
same,IC50,[3],1.28 µM
O=C(CC(O)c1ccccc1)NO (racemic),IC50,[3],15.6 µM
COc1cccc(C(O)CC(=O)NO)c1 (racemic),IC50,[3],23.2 µM
O=C(CC(O)c1cccc(Cl)c1Cl)NO (racemic),Ratio IC50,[1],4
same,IC50,[2],0.91 µM
same,IC50,[3],0.23 µM
same,Ki,[4],0.045 µM
O=C(CC(O)c1cccc(O)c1)NO (racemic),IC50,[3],131 µM
CN(C)c1ccc(C(O)CC(=O)NO)cc1 (racemic),IC50,[3],7.13 µM
O=C(CC(O)c1ccc(C(F)(F)F)cc1)NO (racemic),IC50,[3],7.89 µM
CC(=O)NO [ACETOHYDROXAMIC ACID],IC50,[2],110 µM
same,IC50,[3],27.6 µM
O=C(CC(O)c1ccc(OCc2ccccc2)cc1)NO (racemic),IC50,[3],61.5 µM
COc1ccccc1C(O)CC(=O)NO (racemic),IC50,[3],38.5 µM
O=C(CC(O)c1ccc(F)cc1)NO (racemic),IC50,[3],8.01 µM
O=C(CC(O)c1ccc(Cl)c(Cl)c1)NO (racemic),Ratio IC50,[1],3
same,IC50,[2],1.42 µM
same,IC50,[3],0.37 µM
O=C(CC(O)c1ccccc1F)NO (racemic),IC50,[3],5.6 µM
COc1ccc(F)cc1C(O)CC(=O)NO (racemic),IC50,[3],11 µM
O=C(CC(O)c1cc(Cl)cc(Cl)c1O)NO (racemic),Ratio IC50,[1],3
same,IC50,[2],8.9 µM
same,IC50,[3],1.04 µM
O=C(CC(O)c1ccc(Cl)cc1)NO (racemic),IC50,[3],3.39 µM
O=c1c(O)c(-c2ccc(O)c(O)c2)oc2cc(O)cc(O)c12 [QUERCETIN],IC50,[5],11.2 µM
O=C(CC(O)c1cccc(C(F)(F)F)c1)NO (racemic),Ratio IC50,[1],3
same,IC50,[2],6.81 µM
same,IC50,[3],1.22 µM
O=C(CC(O)c1ccccc1Cl)NO (racemic),Ratio IC50,[1],3
same,IC50,[2],9.21 µM
same,IC50,[3],1.19 µM
CN(C)c1ccc(C(=O)NO)cc1,IC50,[3],77.9 µM
O=C(CC(O)c1cccc(F)c1)NO (racemic),Ratio IC50,[1],3
same,IC50,[2],13.3 µM
same,IC50,[3],3.99 µM
COc1ccc(C(O)CC(=O)NO)cc1 (racemic),IC50,[3],75.1 µM
O=C(CC(O)c1cccc(Cl)c1)NO (racemic),Ratio IC50,[6],330
same,IC50,[2],0.36 µM
same,IC50,[3],0.083 µM
same,Ki,[4],0.014 µM
